pIC50: −log10 of the molar value.
Assays:
[1] = Growth inhibition of human NCI60 cells after 2 days; type: functional
[2] = Inhibition of telomerase by TRAP assay
[3] = Selectivity index, ratio of GI50 for human NCI60 cells to IC50 for telomerase by TRAP assay; type: functional
[4] = species on record: Homo sapiens; assay: Binding affinity to quadruplex human telomeric sequence d[AG3(TTAGGG3) by fluorescence titration method
Method in brief: (§1)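 Fluorescence titration, read as ligand fluorescence quenching on DNA binding. Quadruplex was d[AG3(TTAGGG)3] and duplex ST-DNA. K came from a model fit to the titration data, and the ratio was taken as quadruplex K over duplex K.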

[5] = tested on: Salmonidae; assay: Binding affinity to salmon testis duplex genomic DNA by fluorescence titration method; method in brief: as §1
[6] = Ratio of binding constant K for G-quadruplex human telomeric sequence d[AG3(TTAGGG3) to binding constant K for salmon testis duplex genomic DNA by fluorescence titration method; method in brief: as §1
[7] = Stability of F21T DNA quadruplex sequence d[G3(T2AG3)3] assessed as thermal denaturation by FRET analysis
Method in brief: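 FRET melting of F21T, d[G3(T2AG3)3] labelled with 5′ fluorescein and 3′ tamra, with compound at 1 µM. Lithium chloride buffer held sodium at 10 mM. Tm was taken where normalized fluorescence equalled 0.5, and ∆Tm as the ligand-induced change.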

[8] = tested on: Salmonidae; assay: Increase in melting temperature of salmon testis DNA
[9] = species on record: Homo sapiens; assay: Binding affinity to quadruplex human telomeric sequence d[AG3(TTAGGG3) by surface plasmon resonance method
Method in brief: (§2)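 SPR in 10 mM HEPES pH 7.4 with 200 mM KCl, 3 mM EDTA, 0.005% surfactant P20. Quadruplex was human telomeric d[AG3(TTAGGG)3] and duplex the alternating GC eight base pair hairpin d[(CG)8]. Equilibrium binding constants K were determined, and the ratio taken as quadruplex K over duplex K.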

[10] = Binding affinity to duplex DNA d[(CG)8] by surface plasmon resonance method; method in brief: as §2
[11] = Ratio of binding constant K for G-quadruplex human telomeric sequence d[AG3(TTAGGG3) to binding constant K for duplex DNA d[(CG)8] by surface plasmon resonance method; method in brief: as §2
[12] = tested on: Salmonidae; assay: Binding affinity to salmon testis DNA by UV titration
Method in brief: (§3)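 UV absorbance titration following the bathochromic shift on duplex binding. Data were fitted to one binding mode or to two (strong Ks and weak Kw) modes.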

[13] = Binding affinity to poly[dA].poly[dT] by UV titration; method in brief: as §3
[14] = Binding affinity to poly[dA-dT]2 by UV titration; method in brief: as §3
[15] = Binding affinity to poly[dG].poly[dC] by UV titration; method in brief: as §3
[16] = Binding affinity to poly[dG-dC]2 by UV titration; method in brief: as §3
[17] = species on record: Homo sapiens; assay: Stabilization of G-quadruplex in human cmyc Pu27 DNA sequence assessed as decrease in full length product at less than 1 uM by Taq polymerase arrest assay relative to G-quadruplex arrest; design: scale not given: the % may be the effect or the level left
Method in brief: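 Taq polymerase arrest: the quadruplex-forming sequence sat in a cassette template, and a radiolabeled primer was extended by the polymerase. Full-length (77-mer) and arrest product bands were quantified and their ratio plotted against drug concentration. IC50 was the concentration giving 50% decrease in full-length product relative to arrest products.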

| SMILES | GI50 ([1]; Homo sapiens, NCI60, 48 h) | pIC50 [2] | Selectivity index [3] | K [4] | K [5] | Ratio [6] | ΔTm [7] | further results |
| --- | --- | --- | --- | --- | --- | --- | --- | --- |
| CN1c2ccccc2-c2c3c1cccc3c1cc(Cl)ccc1[n+]2C.[I-] | 3160 nM | 6.59 | 12 | 6.7 10^5/M | 1.1 10^5/M | 6 | 5 °C |  |
| Nc1ccc2c(c1)Nc1c3ccccc3nc3cccc-2c13 | 1480 nM |  |  |  |  |  |  |  |
| Cc1cc2c3c([n+](C)c4ccc(F)cc4c3c1)-c1cc(F)ccc1N2C |  | 6.48 |  | 2.7 10^5/M | 0.56 10^5/M | 4.8 | 8 °C | Tm [8]: 10.8 °C; K [9]: 110 10^5/M; K [10]: 3.4 10^5/M; Ratio [11]: 32.3; K [12]: 2 10^5/M; K [13]: 8 10^4/M; K [14]: 6 10^5/M; K [15]: 1 10^6/M; K [16]: 6 10^6/M; Activity [17]: 50% |
| CN1c2ccccc2-c2c3c1cccc3c1cc(/C=C/C(=O)N3CCOCC3)ccc1[n+]2C | 67600 nM | 6.43 |  | 3.2 10^5/M | 0.31 10^5/M | 10.3 | 4.5 °C | K [9]: 71 10^5/M; K [10]: 25 10^5/M; Ratio [11]: 2.8; Activity [17]: 50% |
| CC(=O)OCCCc1cc2c3c([n+](C)c4ccc(CCCOC(C)=O)cc4c3c1)-c1ccccc1N2C |  |  |  | 1.6 10^5/M | 0.94 10^5/M | 1.7 | 0.5 °C | K [9]: 2.4 10^5/M; K [10]: 1.7 10^5/M; Ratio [11]: 1.4 |
| CCCCC(=O)Nc1ccc2c3cccc4c3c([n+](C)c2c1)-c1ccccc1N4C | 1000 nM |  |  |  |  |  |  |  |
| CN1c2ccccc2-c2c3c1cccc3c1ccc(N(C)S(=O)(=O)c3ccc(F)cc3)cc1[n+]2C.[I-] | 10000 nM | 6.14 | 14 | 1.9 10^5/M | 0.83 10^5/M | 2.3 |  | K [9]: 48 10^5/M; K [10]: 17 10^5/M; Ratio [11]: 2.8 |
| COC(=O)CCCCC(=O)Nc1ccc2c3cccc4c3c([n+](C)c2c1)-c1ccccc1N4C.[I-] | 6020 nM | 6.68 | 27 | 10 10^5/M | 0.68 10^5/M | 14.7 |  |  |
| CC(=O)Nc1ccc2c3cccc4c3c([n+](C)c2c1)-c1ccccc1N4C.[I-] |  | 6.42 | 32 | 3.7 10^5/M | 0.63 10^5/M | 5.9 | 10 °C | K [9]: 240 10^5/M; K [10]: 3.8 10^5/M; Ratio [11]: 63; Activity [17]: 50% |
| CN1c2ccccc2-c2c3c1cccc3c1ccccc1[n+]2C.[I-] | 7580 nM | 5.81 | 4.8 | 0.91 10^5/M | 0.71 10^5/M | 1.3 | 2.8 °C |  |
| c1ccc2c(c1)Nc1cccc3cc4[n+](c-2c13)CCC4 | 90 nM |  |  |  |  |  |  |  |
| CN1c2ccccc2-c2cccc3nc4ccccc4c1c23 | 320 nM |  |  |  |  |  |  |  |
| COc1cc2c3c([n+](C)c4ccccc4c3c1)-c1ccc(/C=C/C(=O)N3CCOCC3)cc1N2C (stereo in doubt; 9r) |  |  |  |  |  |  |  | GI50 [1]: 43600 nM |
| CCCCCCCCCCCC(=O)Nc1ccc2c3cccc4c3c([n+](C)c2c1)-c1ccccc1N4C | 540 nM |  |  |  |  |  |  |  |
| CN1c2ccccc2-c2c3c1cccc3c1ccc(NC(=O)C(C)(C)C)cc1[n+]2C.[I-] | 3300 nM | 6.64 | 14 | 11 10^5/M | 1.2 10^5/M | 9.2 |  |  |
| CN1c2ccccc2-c2c3c1cccc3c1ccc(N)cc1[n+]2C.[I-] | 3550 nM | 5.73 | 1.9 |  |  |  |  |  |
| COC(=O)/C=C/c1ccc2c(c1)N(C)c1cc(OC)cc3c1c-2[n+](C)c1ccccc31 | 4570 nM |  |  |  |  |  |  |  |

| SMILES | GI50 ([1]; Homo sapiens, NCI60, 48 h) | pIC50 [2] | Selectivity index [3] | K [4] | K [5] | Ratio [6] | ΔTm [7] | further results |
| --- | --- | --- | --- | --- | --- | --- | --- | --- |
| COc1cc(NS(C)(=O)=O)ccc1Nc1c2ccccc2nc2ccccc12 |  |  |  |  |  |  | 0 °C |  |
| c1cc2c3c(c1)-c1cccc4nc5ccccc5c(c14)N3CC2 | 60 nM |  |  |  |  |  |  |  |
| CNc1ccc2c3cccc4c3c([n+](C)c2c1)-c1ccccc1N4C | 460 nM |  |  |  |  |  |  |  |
| CCN1c2ccccc2-c2c3c1cc(C)cc3c1ccccc1[n+]2CC.[I-] | 1100 nM | 5.70 | 0.6 |  |  |  | 0 °C |  |
| COc1cc2c3c([n+](C)c4ccccc4c3c1)-c1ccc(/C=C/C(=O)N3CCOCC3)cc1N2C (stereo in doubt; 9t) |  |  |  |  |  |  |  | GI50 [1]: > 100000 nM |
| Cc1cc2c3c([n+](C)c4ccc(Cl)cc4c3c1)-c1cc(Cl)ccc1N2C | 4710 nM |  |  |  |  |  |  |  |
| COS(=O)(=O)[O-].Cc1ccc2c(c1)-c1c3c(cc(C)cc3c3cc(C)ccc3[n+]1C)N2C |  | 6.60 | 1.6 |  | 2.4 10^5/M |  | 7 °C | K [9]: 74 10^5/M; K [10]: 5.4 10^5/M; Ratio [11]: 13.7; K [12]: 8 10^6/M; K [13]: 4 10^6/M; K [14]: 4 10^5/M; K [15]: 1 10^6/M; K [16]: 1.2 10^6/M; Activity [17]: 50% |
| CN1c2ccccc2-c2c3c1cccc3c1ccc(NC(=O)C(F)(F)F)cc1[n+]2C.[I-] | 2200 nM | 6.51 | 7 | 6 10^5/M | 0.7 10^5/M | 8.6 |  | K [9]: 130 10^5/M; K [10]: 3.8 10^5/M; Ratio [11]: 34.2 |
| CN1c2ccccc2-c2c3c1cc(/C=C/C(=O)N1CCOCC1)cc3c1cc(Cl)ccc1[n+]2C | 12300 nM |  |  |  |  |  |  |  |
| COc1cc2c3c([n+](C)c4ccc(Cl)cc4c3c1)-c1ccccc1N2C.[I-] | 740 nM | 6.55 | 2.6 | 6.4 10^5/M | 2.2 10^5/M | 2.9 | 9 °C |  |
| CN(C)c1ccc2c3cccc4c3c([n+](C)c2c1)-c1ccccc1N4C | 280 nM |  |  |  |  |  | 3.8 °C |  |
| COc1cc2c3c([n+](C)c4ccccc4c3c1)-c1ccc(Cl)cc1N2C | 750 nM |  |  |  |  |  |  |  |
| CN1c2ccccc2-c2c3c1cccc3c1ccc(NC(=O)c3ccccc3)cc1[n+]2C | 6610 nM |  |  |  |  |  |  |  |
| CC(=O)Nc1ccc2c(c1)c1cccc3c1c([n+]2C)-c1ccccc1N3C.[I-] | 81300 nM | 6.39 | 195 | 3.1 10^5/M | 0.53 10^5/M | 5.8 |  | K [9]: 250 10^5/M; K [10]: 4.4 10^5/M; Ratio [11]: 57 |
| COS(=O)(=O)[O-].Cc1cc2c3c([n+](C)c4ccccc4c3c1)-c1ccccc1N2C | 1290 nM | 6.13 | 1.7 |  |  |  | 2 °C |  |
| CCOC(=O)Nc1ccc2c3cccc4c3c([n+](C)c2c1)-c1ccccc1N4C | 660 nM |  |  |  |  |  |  |  |

Source: ChEMBL document CHEMBL1141650, “Antitumor polycyclic acridines. 20. Search for DNA quadruplex binding selectivity in a series of 8,13-dimethylquino[4,3,2-kl]acridinium salts: telomere-targeted agents” (J Med Chem, 2008)
